Reference: ChEMBL document CHEMBL5058577, “EUbOPEN Chemogenomics Library 2 (Multiplex)” (2022)

Tested on: Fibroblast
Assay: Multiplex assay against human fibroblast
Format: toxicity, cell-based
Outline: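 Compound was added to live cells that had been stained at seeding with Hoechst33342, BioTracker Green Microtubule Cytoskeleton Dye, MitoTracker Red and Annexin V Alexa Fluor 680, and imaging followed on a CQ1 microscope at 37°C and 5% CO2. CellPathfinder machine-learning gating divided cells into Hoechst high-intensity objects or normal cells, normal cells into healthy, pyknosed or fragmented nuclei, and pyknosed cells into mitotic or apoptotic. Tubulin, mitochondrial-mass and membrane-permeability phenotypes are per cents of healthy-nucleus cells.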

[1] = 12 h, 1 µM, compound concentration 1 uM, replicate 1
[2] = 12 h, 1 µM, compound concentration 1 uM, replicate 2
[3] = 12 h, 10 µM, compound concentration 10 uM, replicate 1
[4] = 12 h, 10 µM, compound concentration 10 uM, replicate 2
[5] = 24 h, 1 µM, compound concentration 1 uM, replicate 1
[6] = 24 h, 1 µM, compound concentration 1 uM, replicate 2
[7] = 24 h, 10 µM, compound concentration 10 uM, replicate 1
[8] = 24 h, 10 µM, compound concentration 10 uM, replicate 2
[9] = 48 h, 1 µM, compound concentration 1 uM, replicate 1
[10] = 48 h, 1 µM, compound concentration 1 uM, replicate 2
[11] = 48 h, 10 µM, compound concentration 10 uM, replicate 1
[12] = 48 h, 10 µM, compound concentration 10 uM, replicate 2

Cl.Cl.OCCOCCN1CCN(C(c2ccccc2)c2ccc(Cl)cc2)CC1 (configuration not stated) [HYDROXYZINE HYDROCHLORIDE]
Population Apoptotic (%) [1]: 43% | Population Fragmented Nuclei (%) [1]: 11% | Population Healthy Nuclei (%) [1]: 75% | Population Hoechst High Intensity Objects (%) [1]: 1% | Population Membrane Permeable-Phenotype (%) [1]: 0% | Population Mitochondria Different-Phenotype (%) [1]: 4% | Population Mitotic Cells (%) [1]: 56% | Population Normal (%) [1]: 98% | Population Pyknosed Nuclei (%) [1]: 13% | Population Tubulin-Different-Phenotype (%) [1]: 25% | Total Cell Count [1]: 177 | Population Apoptotic (%) [2]: 51% | Population Fragmented Nuclei (%) [2]: 22% | Population Healthy Nuclei (%) [2]: 57% | Population Hoechst High Intensity Objects (%) [2]: 7% | Population Membrane Permeable-Phenotype (%) [2]: 8% | Population Mitochondria Different-Phenotype (%) [2]: 6% | Population Mitotic Cells (%) [2]: 48% | Population Normal (%) [2]: 92% | Population Pyknosed Nuclei (%) [2]: 20% | Population Tubulin-Different-Phenotype (%) [2]: 46% | Total Cell Count [2]: 155 | Population Apoptotic (%) [3]: 47% | Population Fragmented Nuclei (%) [3]: 27% | Population Healthy Nuclei (%) [3]: 58% | Population Hoechst High Intensity Objects (%) [3]: 2% | Population Membrane Permeable-Phenotype (%) [3]: 0% | Population Mitochondria Different-Phenotype (%) [3]: 14% | Population Mitotic Cells (%) [3]: 52% | Population Normal (%) [3]: 97% | Population Pyknosed Nuclei (%) [3]: 14% | Population Tubulin-Different-Phenotype (%) [3]: 45% | Total Cell Count [3]: 247 | Population Apoptotic (%) [4]: 40% | Population Fragmented Nuclei (%) [4]: 19% | Population Healthy Nuclei (%) [4]: 47% | Population Hoechst High Intensity Objects (%) [4]: 7% | Population Membrane Permeable-Phenotype (%) [4]: 7% | Population Mitochondria Different-Phenotype (%) [4]: 6% | Population Mitotic Cells (%) [4]: 59% | Population Normal (%) [4]: 92% | Population Pyknosed Nuclei (%) [4]: 32% | Population Tubulin-Different-Phenotype (%) [4]: 58% | Total Cell Count [4]: 178 | Population Apoptotic (%) [5]: 30% | Population Fragmented Nuclei (%) [5]: 9% | Population Healthy Nuclei (%) [5]: 78% | Population Hoechst High Intensity Objects (%) [5]: 1% | Population Membrane Permeable-Phenotype (%) [5]: 2% | Population Mitochondria Different-Phenotype (%) [5]: 6% | Population Mitotic Cells (%) [5]: 70% | Population Normal (%) [5]: 98% | Population Pyknosed Nuclei (%) [5]: 12% | Population Tubulin-Different-Phenotype (%) [5]: 30% | Total Cell Count [5]: 163 | Population Apoptotic (%) [6]: 44% | Population Fragmented Nuclei (%) [6]: 26% | Population Healthy Nuclei (%) [6]: 54% | Population Hoechst High Intensity Objects (%) [6]: 5% | Population Membrane Permeable-Phenotype (%) [6]: 5% | Population Mitochondria Different-Phenotype (%) [6]: 3% | Population Mitotic Cells (%) [6]: 55% | Population Normal (%) [6]: 94% | Population Pyknosed Nuclei (%) [6]: 18% | Population Tubulin-Different-Phenotype (%) [6]: 47% | Total Cell Count [6]: 154 | Population Apoptotic (%) [7]: 51% | Population Fragmented Nuclei (%) [7]: 28% | Population Healthy Nuclei (%) [7]: 62% | Population Hoechst High Intensity Objects (%) [7]: 1% | Population Membrane Permeable-Phenotype (%) [7]: 1% | Population Mitochondria Different-Phenotype (%) [7]: 10% | Population Mitotic Cells (%) [7]: 48% | Population Normal (%) [7]: 98% | Population Pyknosed Nuclei (%) [7]: 9% | Population Tubulin-Different-Phenotype (%) [7]: 47% | Total Cell Count [7]: 284 | Population Apoptotic (%) [8]: 36% | Population Fragmented Nuclei (%) [8]: 29% | Population Healthy Nuclei (%) [8]: 50% | Population Hoechst High Intensity Objects (%) [8]: 9% | Population Membrane Permeable-Phenotype (%) [8]: 6% | Population Mitochondria Different-Phenotype (%) [8]: 6% | Population Mitotic Cells (%) [8]: 63% | Population Normal (%) [8]: 90% | Population Pyknosed Nuclei (%) [8]: 20% | Population Tubulin-Different-Phenotype (%) [8]: 66% | Total Cell Count [8]: 198 | Population Apoptotic (%) [9]: 60% | Population Fragmented Nuclei (%) [9]: 17% | Population Healthy Nuclei (%) [9]: 68% | Population Hoechst High Intensity Objects (%) [9]: 4% | Population Membrane Permeable-Phenotype (%) [9]: 0% | Population Mitochondria Different-Phenotype (%) [9]: 3% | Population Mitotic Cells (%) [9]: 39% | Population Normal (%) [9]: 95% | Population Pyknosed Nuclei (%) [9]: 13% | Population Tubulin-Different-Phenotype (%) [9]: 31% | Total Cell Count [9]: 175 | Population Apoptotic (%) [10]: 42% | Population Fragmented Nuclei (%) [10]: 34% | Population Healthy Nuclei (%) [10]: 56% | Population Hoechst High Intensity Objects (%) [10]: 3% | Population Membrane Permeable-Phenotype (%) [10]: 2% | Population Mitochondria Different-Phenotype (%) [10]: 5% | Population Mitotic Cells (%) [10]: 57% | Population Normal (%) [10]: 96% | Population Pyknosed Nuclei (%) [10]: 9% | Population Tubulin-Different-Phenotype (%) [10]: 44% | Total Cell Count [10]: 155 | Population Apoptotic (%) [11]: 80% | Population Fragmented Nuclei (%) [11]: 22% | Population Healthy Nuclei (%) [11]: 69% | Population Hoechst High Intensity Objects (%) [11]: 4% | Population Membrane Permeable-Phenotype (%) [11]: 0% | Population Mitochondria Different-Phenotype (%) [11]: 7% | Population Mitotic Cells (%) [11]: 19% | Population Normal (%) [11]: 95% | Population Pyknosed Nuclei (%) [11]: 8% | Population Tubulin-Different-Phenotype (%) [11]: 62% | Total Cell Count [11]: 272 | Population Apoptotic (%) [12]: 37% | Population Fragmented Nuclei (%) [12]: 36% | Population Healthy Nuclei (%) [12]: 47% | Population Hoechst High Intensity Objects (%) [12]: 6% | Population Membrane Permeable-Phenotype (%) [12]: 11% | Population Mitochondria Different-Phenotype (%) [12]: 2% | Population Mitotic Cells (%) [12]: 62% | Population Normal (%) [12]: 94% | Population Pyknosed Nuclei (%) [12]: 15% | Population Tubulin-Different-Phenotype (%) [12]: 57% | Total Cell Count [12]: 200
